# TNAP act DEA – human TNAP enzyme activators, primary screen, biochemical, luminescent, intermediate phosphate acceptor level | Alkaline phosphatase, tissue-nonspecific isozyme (Homo sapiens), P05186 | purified TNAP, CDP-star luminescence, 100 mM DEA, 30 min; active compounds read high; scale: 0 levamisole-inhibited, 1 vehicle-only enzyme | activation factor at 20 µM | 64,000 tested, under 10 active | AID 813, 2007;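 active = activation factor of at least 2 at 20 µM, relative to controls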
# M1 antag – antagonists of rat M1 muscarinic receptor | Muscarinic acetylcholine receptor M1 (Rattus norvegicus), P08482 | CHO-M1 cells, Fluo-4 calcium, ACh EC80 antagonist mode; active compounds read low | B-score at 10 µM | hit rate 3.4% among 64,000;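 active = calcium fluorescence response, raw or row-and-column corrected B-score, differing from the plate sample mean either way at a set confidence level, mostly lower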
# M1 agonist – M1 muscarinic receptor agonists, primary screen, CHO-M1 cells, Fluo-4 calcium, agonist mode; Muscarinic acetylcholine receptor M1; Fluo-4 calcium fluorescence; active compounds read high; B-score at 10 µM; hit rate 3% among 64,000; AID 626, 2007;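 active = fluorescence rise, raw or as B-score row- and column-corrected plate score, outside the 99.7% band of its plate's samples, either direction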
# S1P3 ag – human S1P3 receptor agonists, primary screen, cell-based, primary and confirmation, NFAT-BLA reporter. Sphingosine 1-phosphate receptor 3 (Homo sapiens), Q99500. hit rate 0.1% among 60,000. S1P3 NFAT-BLA reporter cells, agonism, FRET ratio; relative to 1 µM S1P, basal subtracted. activation, % at 4.5 µM;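 active = activation above the screen-wide mean plus 3 SD, cut at about 4.5% in these data, passing the limit was not always enough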
#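 material = human S1P3 NFAT-BLA reporter CHO cells | schedule = 4 h compound at 37 °C, 2 h substrate at RT | measured by = fluorescent BLA substrate, ex 405 nm, em 460/535 nm ratio | controls = 1 µM S1P reference | replication = primary once, confirmation triplicate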
# S1P1 ag-PAM – S1P1 agonists and agonism potentiators, primary screen, cell-based, primary and confirmation screens, CRE-bla reporter | Sphingosine 1-phosphate receptor 1 (Homo sapiens), P21453 | S1P1 CRE-bla cells, forskolin, beta-lactamase FRET, potentiator mode; S1P1 agonist co-added at EC20, 2 nM; 100% = saturating reference agonist, 0% = basal | activation, % at 9.5 µM | hit rate 0.57% among 56,000;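 active = activation above a cutoff set at the mean activation of all tested compounds plus 3 SD, cut at about 54% in these data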;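 note: forskolin at 4 µM as EC80 and the EC20 agonist is SEW2871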
# D1 mod – D1 CRE-luciferase signal change, two-sided – cell-based, HEK293 D1, dopamine EC30, D1 allosteric modulator project, primary screen | dopamine EC30 potentiation; actives deviate in either direction | B-score at 10 µM | D(1A) dopamine receptor (Homo sapiens), P21728 | hit rate 5.9% among 58,000;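 active = luminescence count or its row- and column-corrected plate score outside the 99.7% band of the plate's sample wells, on either side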
# Target sequence (P21728 whole entry, looked up): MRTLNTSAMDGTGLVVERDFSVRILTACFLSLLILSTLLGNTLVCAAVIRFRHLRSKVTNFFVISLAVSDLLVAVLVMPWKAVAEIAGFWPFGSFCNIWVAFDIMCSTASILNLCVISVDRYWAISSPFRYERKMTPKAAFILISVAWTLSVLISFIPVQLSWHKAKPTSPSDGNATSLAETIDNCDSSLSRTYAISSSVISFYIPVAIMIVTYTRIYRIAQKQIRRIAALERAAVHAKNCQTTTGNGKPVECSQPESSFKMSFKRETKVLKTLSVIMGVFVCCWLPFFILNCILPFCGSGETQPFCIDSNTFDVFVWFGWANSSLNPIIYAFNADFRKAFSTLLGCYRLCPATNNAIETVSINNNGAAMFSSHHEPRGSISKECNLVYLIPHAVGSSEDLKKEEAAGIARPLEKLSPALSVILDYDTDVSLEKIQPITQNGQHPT
# M1 antag conf – rat M1 muscarinic receptor antagonists, confirmation, CHO cells, Fluo-4 calcium, duplicate; hit rate 43% among 1,700; shares compounds with M1 antag; ACh EC80 antagonism; active compounds read low; calcium response (max-min fluorescence) at 10 µM;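 active = calcium response below the same-plate mean of wells given acetylcholine alone at its 80%-effect dose, minus 3 SD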
# mGluR4 antag – human mGluR4 response to M1 antagonist hits, M1 allosteric modulator project, cell-based, antagonist mode, secondary assay 1. shares compounds with M1 antag. CHO-mGluR4 calcium flux, Fluo-4 fluorescence, glutamate EC80; active compounds read low. fluorescence response (max-min) at 10 µM. hit rate 0.9% among 1,700;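 active = fluorescence response below the plate's average for near-maximal glutamate wells, less 3 SD of those wells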;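 note: raw unnormalized fluorescence span taken in the window right after glutamate addition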
# Numbers stand for hits; 0 = inactive; - = not tested or not shown. Sampled rows, rich in hits. Any-hit rate of the full collection: about 11%.
SMILES,TNAP act DEA,M1 antag,M1 agonist,S1P3 ag,S1P1 ag-PAM,D1 mod,M1 antag conf,mGluR4 antag
COc1cc2c(cc1OC)CN(Cc1ccc(OC)c(C)c1OC)CC2,0,-3.39,0,0,0,0,406,0
Cc1ccc(/C(O)=C2\C(=O)C(=O)N(CC(C)O)C2c2ccc(N(C)C)cc2)cc1 (stereo not given),0,0,0,0,0,0,-,-
Cc1ccc(N2CC(C(=O)Nc3ccncc3)CC2=O)cc1 (stereo not given),0,0,0,0,0,0,-,-
CCOc1ccc2nc(N3CCC(C(=O)N4CCN(C5CCCCC5)CC4)CC3)sc2c1,0,-2.9,0,0,0,0,378,0
O=C1c2ccccc2C(=O)N1CC1=CCS(=O)(=O)C1,0,-2,0,0,0,0,0,0
O=C(CN1C(=O)c2ccccc2S1(=O)=O)c1ccccc1,0,0,0,0,0,-,-,-
Cc1csc2nc(CCNS(=O)(=O)c3ccc4c(c3)OCCO4)cn12,0,-2.6,0,0,0,0,0,0
C=CCSc1nc2c(cc1C#N)CCC2,0,0,0,0,0,0,-,-
Cc1cc(Nc2ccc(Br)cc2F)n2nc(C)nc2n1,0,0,0,0,0,-,-,-
Cc1cnn(-c2ccc3nnc(-c4ccc(Br)cc4)n3n2)c1,0,0,0,0,-,0,-,-
COc1ccc(-n2c(COc3ccccc3)nnc2SCc2ccc(C#N)cc2)cc1,0,-3.3,0,0,0,0,0,0
CCOC(=O)N1CCC(NC(=O)CCc2c(C)nc3c(c(C)nn3C(C)(C)C)c2C)CC1,0,-1,0,0,0,0,0,0
CCN(CC)C(=O)c1cccc(-c2ccc(OC)cc2)c1,0,-2.2,0,-,-,0,0,0
O=C(CCNS(=O)(=O)c1cccc2nonc12)N1CCN(c2cccc(Cl)c2)CC1,0,-3.1,0,-,-,-,253,0
CCN(CC)CCn1c(OC)cc(=O)[nH]c1=O,0,-2.4,0,0,0,0,0,0
O=C(NCCN1CCCCCC1)C1CCN(S(=O)(=O)N2CCOCC2)CC1,0,-5.21,0,0,0,0,0,0
Cc1ccc2nc(N3CCN(C(=O)c4cccs4)CC3)c(C#N)cc2c1,0,-2.25,0,0,0,0,0,0
COc1ccc(-c2nnc3n2N=C(c2cccc(Br)c2)CS3)cc1OC,0,0,0,0,0,0,-,-
Cc1ccc(C2/C(=C(/O)c3ccc(Br)cc3)C(=O)C(=O)N2Cc2ccco2)o1 (stereo not given),0,0,0,0,0,0,-,-
Cc1ccc(-c2nnc3c4ccccc4c(C)nn23)cc1NC(=O)CN1CCOCC1,0,-,-,0,0,0,-,-
CCOC(=O)c1ccc(N2C(=O)CC(N3CCN(C/C=C/c4ccccc4)CC3)C2=O)cc1 (stereo not given),0,-3.8,0,0,0,0,494,0
Cc1ccc(S(=O)(=O)/N=C(\CN2CCCCC2)N2CCOCC2)cc1,0,-2.6,0,0,0,0,0,0
CN(C)CCCN(CCCNC(=O)/C=N/O)Cc1ccccc1,0,0,0,0,0,-,-,-
O=C(O)CCCCCN1C(=O)CSC1=S,0,-6.39,0,0,0,0,0,0
Cc1ccccc1NC(=O)CCN1CCCCCC1,0,0,0,0,-,0,-,-
SMILES,TNAP act DEA,M1 antag,M1 agonist,S1P3 ag,S1P1 ag-PAM,D1 mod,M1 antag conf,mGluR4 antag
COc1cc2c(cc1OC)CN(Cc1cccs1)CC2,0,-,-,0,0,0,-,-
COC(=O)c1ccc(CSc2nc3c(cnn3-c3ccc(Cl)cc3)c(=O)[nH]2)o1,-,0,0,0,0,0,-,-
N#Cc1cccc(Cn2nnc(-c3ccccc3)n2)c1,0,0,0,0,-,0,-,-
Cc1cc(NC(=O)c2ccccc2F)n(-c2nc3ccccc3[nH]2)n1,0,0,0,0,0,0,-,-
CCOC(=O)c1sc(NC(=O)c2cc3c(C)nn(-c4ccccc4)c3s2)nc1C,0,0,0,-,-,0,-,-
COc1ccc(OCc2nnc(SC(C)C(=O)Nc3nccs3)n2-c2ccccc2)cc1 (stereo not given),0,0,0,0,0,0,-,-
Cc1ccc2occ(CN3CCN(c4ccccc4)CC3)c(=O)c2c1,0,-3.44,0,0,0,0,508,0
CCOC(=O)c1cc(C)n(-c2c(C)n(C)n(-c3ccccc3)c2=O)c1C,0,-4.5,0,0,0,0,430,0
CCCCCn1c(N2CCC(C(N)=O)CC2)nc2c1c(=O)[nH]c(=O)n2C,0,0,0,0,0,0,-,-
NC(=O)CSc1nnc(-c2cccnc2)n1CCc1ccccc1,0,0,0,0,0,0,-,-
Cc1cccc(C)c1OCC(O)CNS(=O)(=O)c1ccccc1C(=O)N1CCCCC1 (stereo not given),0,0,0,0,0,-,-,-
CCc1nnc(NC(=O)CSc2nnc(Cc3ccc(OC)cc3)o2)s1,0,0,0,0,0,0,-,-
COC(=O)[C@H](C)NC(=O)NCc1ccco1,0,-4.3,0,0,0,0,0,0
Cc1ccc(C(C(=O)NC2CCCCC2)N2CCCC2)cc1 (stereo not given),0,-3.82,0,-,-,0,461,0
Cc1ccc(S(=O)(=O)Cn2nnnc2C(C(C)C)N2CCSCC2)cc1 (stereo not given),0,-2.3,0,0,0,0,0,0
COc1ccc(O)c(-c2cc(-c3cccs3)[nH]n2)c1,0,0,0,0,0,-,-,-
CCOC(=O)CC1=CC(C)(CC(=O)OCC)C(C#N)(C#N)C(N)=C1C#N (stereo not given),0,0,0,0,0,0,-,-
CN(C)C(=O)CN(c1ccc(F)c(Cl)c1)S(C)(=O)=O,0,0,0,0,0,0,-,-
CC(C)(C)N=C1NC(=NC(C)(C)C)c2ccccc21,0,-6.2,0,0,0,-5.3,0,0

# Source: PubChem BioAssay
